pIC50: −log10 of the molar value. Calls of active or inactive are those of the source. The rule behind the calls is not given here.
Tests used:
Nucleic Acid [1] = test: Binding affinity to calf thymus DNA assessed as hypochromic changes at 343 nm wavelength by UV-Vis spectrophotometric titrations; format: nucleic-acid assay; details: Bos taurus
Outline: (§1)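 UV/Vis titration: aliquots of ct-DNA (concentration as phosphate) added to compound solution in sodium cacodylate buffer pH 7.0, I = 0.05 mol dm^-3, 1 cm quartz cuvettes. Hypochromism followed at band maxima. Compound absorbance linear up to 2.0 × 10^-5 mol dm^-3. Binding data fitted by the Scatchard equation.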

Nucleic Acid [2] = test: Binding affinity to calf thymus DNA assessed as change in melting temperature at compound to polynucleotide ratio of 0.2 by UV-VIS spectroscopic analysis; format: nucleic-acid assay; details: Bos taurus
Outline: (§2)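 ct-DNA alone or with compound at set r = [compound]/[polynucleotide], in cacodylate buffer pH 7.0, I = 0.05 mol dm^-3. Absorbance at 260 nm followed against temperature, ligand absorbance subtracted, curves normalized. Tm is the transition midpoint, from the first-derivative maximum or by tangent method. ΔTm = Tm(complex) − Tm(free DNA), mean of ≥2 runs, error ±0.5 °C.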

MCF7 [3] = test: Cytostatic activity against human MCF7 cells at 1 to 10 uM after 72 hrs by MTT assay; format: functional, cell-based
Outline: (§3)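 Monolayers in DMEM with 10% FBS, 2 mM L-glutamine, penicillin and streptomycin (37 °C, 5% CO2) were seeded at 3000–6000 cells/well on day 0. Five 10-fold dilutions (0.01–100 µM) were added, followed by 72-h incubation and MTT read-out. Absorbances were converted to percentage growth by the NIH formulae. Each point was run in quadruplicate in three experiments; ANOVA with Tukey test.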

Nucleic Acid [4] = test: Binding affinity to calf thymus DNA assessed as appearance of weak, negative induced CD band at > 300 nm wavelength by circular dichroism spectroscopy; format: nucleic-acid assay; details: Bos taurus
Outline: (§4)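 CD spectra of ct-DNA (1.0 × 10^-5 mol dm^-3, as phosphate) titrated with compound at 25 °C. Sodium cacodylate buffer pH 7.0, I = 0.05 mol dm^-3, 1 cm quartz cuvette. DNA band (~274–275 nm) and induced bands above 300 nm followed versus r = [compound]/[ct-DNA].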

SW-620 [5] = test: Cytostatic activity against human SW620 cells at 1 to 10 uM after 72 hrs by MTT assay; format: functional, cell-based; outline: as §3
Nucleic Acid [6] = test: Binding affinity to calf thymus DNA assessed as change in melting temperature at compound to polynucleotide ratio of 0.5 by UV-VIS spectroscopic analysis; format: nucleic-acid assay; details: Bos taurus; outline: as §2
HeLa [7] = test: Cytostatic activity against human HeLa cells at 1 to 10 uM after 72 hrs by MTT assay; format: functional, cell-based; outline: as §3
SK-BR-3 [8] = test: Cytostatic activity against human SKBR3 cells at 1 to 10 uM after 72 hrs by MTT assay; format: functional, cell-based; outline: as §3
Nucleic Acid [9] = test: Binding affinity to calf thymus DNA assessed as UV/Vis spectral change at compound to DNA ratio of 0.24 by UV/Vis titrations; details: Bos taurus
Nucleic Acid [10] = test: Binding affinity to calf thymus DNA assessed as change in melting temperature at compound to polynucleotide ratio of 0.1 by UV-VIS spectroscopic analysis; format: nucleic-acid assay; details: Bos taurus; outline: as §2
Nucleic Acid [11] = test: Binding affinity to calf thymus DNA assessed as hypochromic changes at 330 nm wavelength by UV-Vis spectrophotometric titrations; format: nucleic-acid assay; details: Bos taurus; outline: as §1
MIA PaCa-2 [12] = test: Cytostatic activity against human MIAPaCa2 cells at 1 to 10 uM after 72 hrs by MTT assay; format: functional, cell-based; outline: as §3
Nucleic Acid [13] = test: Binding affinity to calf thymus DNA assessed as change in melting temperature at compound to polynucleotide ratio of 0.3 by UV-VIS spectroscopic analysis; format: nucleic-acid assay; details: Bos taurus; outline: as §2
HEp-2 [14] = test: Cytostatic activity against human Hep2 cells at 1 to 10 uM after 72 hrs by MTT assay; format: functional, cell-based; outline: as §3
Nucleic Acid [15] = test: Binding affinity to calf thymus DNA assessed as fluorescence quenching at compound to DNA ratio of 0.20 by fluorimetric titrations; format: nucleic-acid assay; details: Bos taurus
Outline: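 Fluorimetric titration: portions of ct-DNA (sonicated, filtered, concentration as phosphate) added to compound in cacodylate buffer pH 7.0, I = 0.05 mol dm^-3. Emission 350–600 nm, sample absorbance <0.05 at excitation, mostly DNA excess (r < 0.1). Ks and n = [bound compound]/[DNA phosphate] by non-linear least-squares Scatchard fitting.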

WI-38 [16] = test: Antiproliferative activity against human WI38 cells after 72 hrs by MTT assay; format: cell-based; details: Homo sapiens, WI-38, 72 h
Outline: (§5)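 Monolayer cells in DMEM with 10% FBS, 2 mM L-glutamine, penicillin and streptomycin at 37 °C, 5% CO2. Seeded at 3000-6000 cells/well by doubling time on day 0. Five 10-fold dilutions (0.01–100 µM) were added and incubated 72 h. MTT read-out, converted to percentage growth. IC50 by linear regression between bracketing concentrations. Quadruplicate points, three independent experiments, ANOVA/Tukey p<0.05.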

HeLa [17] = test: Antiproliferative activity against human HeLa cells after 72 hrs by MTT assay; format: functional, cell-based; details: Homo sapiens, HeLa, 72 h; outline: as §5
Nucleic Acid [18] = test: Binding affinity to calf thymus DNA assessed as hypochromic changes at 360 nm wavelength by UV-Vis spectrophotometric titrations; format: nucleic-acid assay; details: Bos taurus; outline: as §1
MCF7 [19] = test: Antiproliferative activity against human MCF7 cells after 72 hrs by MTT assay; format: functional, cell-based; details: Homo sapiens, MCF7, 72 h; outline: as §5
Nucleic Acid [20] = test: Binding affinity to calf thymus DNA assessed as appearance of weak, negative CD band at 325 nm wavelength by circular dichroism spectroscopy; format: nucleic-acid assay; details: Bos taurus; outline: as §4
WI-38 [21] = test: Cytostatic activity against human WI38 cells at 1 to 10 uM after 72 hrs by MTT assay; format: ADME, cell-based; details: wi-38, 72 h; outline: as §3
SW-620 [22] = test: Antiproliferative activity against human SW620 cells after 72 hrs by MTT assay; format: functional, cell-based; details: Homo sapiens, SW-620, 72 h; outline: as §5
SK-BR-3 [23] = test: Antiproliferative activity against human SKBR3 cells after 72 hrs by MTT assay; format: functional, cell-based; details: Homo sapiens, SK-BR-3, 72 h; outline: as §5
MIA PaCa-2 [24] = test: Antiproliferative activity against human MIAPaCa2 cells after 72 hrs by MTT assay; format: functional, cell-based; details: Homo sapiens, MIA PaCa-2, 72 h; outline: as §5
Nucleic Acid [25] = test: Binding affinity to calf thymus DNA assessed as hypochromic changes at 342 nm wavelength by UV-Vis spectrophotometric titrations; format: nucleic-acid assay; details: Bos taurus; outline: as §1
Nucleic Acid [26] = test: Binding affinity to calf thymus DNA assessed as hypochromic changes at 327 nm wavelength by UV-Vis spectrophotometric titrations; format: nucleic-acid assay; details: Bos taurus; outline: as §1
HEp-2 [27] = test: Antiproliferative activity against human Hep2 cells after 72 hrs by MTT assay; format: functional, cell-based; details: Homo sapiens, HEp-2, 72 h; outline: as §5
Nucleic Acid [28] = test: Binding affinity to calf thymus DNA assessed as appearance of weak positive CD band at compound to DNA ratio of > 0.3 and 350 to 400 nm wavelength by circular dichroism spectroscopy; format: nucleic-acid assay; details: Bos taurus; outline: as §4

ΔTm (Nucleic Acid [2])	ΔTm (Nucleic Acid [6])	ΔTm (Nucleic Acid [10])	ΔTm (Nucleic Acid [13])	Structure (SMILES)	Activity (MCF7 [3])	Activity (SW-620 [5])	Activity (HeLa [7])	Activity (SK-BR-3 [8])	Activity (MIA PaCa-2 [12])	Activity (HEp-2 [14])	further results
1.4 °C	1.3 °C	0.7 °C	0.2 °C	Nc1ccc2c(ccc3nc4ncccc4n32)c1	Active	Active	Active	Active	Active	Active	Activity (Nucleic Acid [1]): 18%; Activity (Nucleic Acid [4]): inactive; log Ks (Nucleic Acid [9]): 4.6; Activity (Nucleic Acid [11]): 26%
2.6 °C	6.1 °C	1.6 °C	4.25 °C	C[n+]1cccc2c1nc1ccc3ccccc3n12.[I-]	Active	Active	Active	Active	Active	Active	log Ks (Nucleic Acid [15]): 4.9; pIC50 (WI-38 [16]): 5.20; pIC50 (HeLa [17]): 5.12; Activity (Nucleic Acid [18]): 38%; pIC50 (MCF7 [19]): 5.12; Activity (Nucleic Acid [20]): Active; Activity (WI-38 [21]): Toxic; pIC50 (SW-620 [22]): 4.83; pIC50 (SK-BR-3 [23]): 5.45; pIC50 (MIA PaCa-2 [24]): 5.07; Activity (Nucleic Acid [25]): 37%; Activity (Nucleic Acid [26]): 28%; pIC50 (HEp-2 [27]): 4.88; Activity (Nucleic Acid [28]): Active

Reference: ChEMBL document CHEMBL1806443, “Novel imidazo[4,5-b]pyridine and triaza-benzo[c]fluorene derivatives: synthesis, antiproliferative activity and DNA binding studies” (Eur J Med Chem, 2011)
